The target in data set [1] is T1, P2X purinoceptor 7 (Rattus norvegicus) (UniProt Q64663).
T1 sequence (whole entry): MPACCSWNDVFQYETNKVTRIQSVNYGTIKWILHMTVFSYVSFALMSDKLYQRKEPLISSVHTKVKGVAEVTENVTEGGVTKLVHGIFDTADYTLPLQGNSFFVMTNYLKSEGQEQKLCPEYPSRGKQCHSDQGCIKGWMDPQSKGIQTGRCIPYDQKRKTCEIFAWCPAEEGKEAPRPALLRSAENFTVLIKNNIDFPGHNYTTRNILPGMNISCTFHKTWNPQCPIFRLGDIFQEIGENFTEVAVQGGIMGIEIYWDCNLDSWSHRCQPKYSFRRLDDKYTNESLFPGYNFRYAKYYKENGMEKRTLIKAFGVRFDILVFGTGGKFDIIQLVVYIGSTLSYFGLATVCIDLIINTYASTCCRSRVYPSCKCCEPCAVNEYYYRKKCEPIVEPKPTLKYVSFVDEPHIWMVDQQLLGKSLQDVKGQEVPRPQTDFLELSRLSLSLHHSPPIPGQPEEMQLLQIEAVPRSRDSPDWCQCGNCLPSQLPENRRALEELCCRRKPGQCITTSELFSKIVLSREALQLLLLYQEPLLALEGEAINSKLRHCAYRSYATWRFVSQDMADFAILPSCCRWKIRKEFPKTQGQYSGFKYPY
Description: Antagonist activity at P2X7 receptor in neuropathic rat dorsal horn assessed as inhibition of long term potentiation-induced neropathic pain at 20 uM relative to control. The note with it: Dorsal horn of spinal cord. In short, it runs like this:
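Ex vivo spinal cord preparation: LTP-induced pain signalling recorded in the dorsal horn of neuropathic rats. Pregabalin served as the positive control.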

For data set [2], the target named is T2, P2X purinoceptor 7 (Homo sapiens) (UniProt Q99572).
T2 sequence (whole entry): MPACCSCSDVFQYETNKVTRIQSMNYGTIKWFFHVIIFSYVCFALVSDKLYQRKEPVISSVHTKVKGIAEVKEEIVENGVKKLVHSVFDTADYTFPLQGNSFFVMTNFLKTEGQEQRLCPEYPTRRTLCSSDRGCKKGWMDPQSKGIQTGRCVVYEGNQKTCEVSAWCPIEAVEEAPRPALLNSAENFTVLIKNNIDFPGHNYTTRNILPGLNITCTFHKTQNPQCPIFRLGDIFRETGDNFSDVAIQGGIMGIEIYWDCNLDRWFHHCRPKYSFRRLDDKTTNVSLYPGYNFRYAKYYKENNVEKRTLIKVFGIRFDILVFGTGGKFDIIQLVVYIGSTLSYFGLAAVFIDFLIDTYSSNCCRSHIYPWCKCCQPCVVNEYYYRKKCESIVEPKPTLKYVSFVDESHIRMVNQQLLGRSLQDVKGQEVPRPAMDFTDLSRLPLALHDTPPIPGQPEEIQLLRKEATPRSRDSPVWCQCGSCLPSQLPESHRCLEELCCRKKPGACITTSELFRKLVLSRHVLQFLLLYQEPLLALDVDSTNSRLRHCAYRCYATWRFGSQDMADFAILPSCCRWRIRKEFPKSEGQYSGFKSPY
Description: Antagonist activity at recombinant human P2X7 receptor expressed in HEK293 cells assessed as inhibition of BzATP-induced intracellular ethidium bromide uptake at 10 uM after 2 hrs by fluorescence assay. Format: cell-based.

The target of data set [3] is T3, P2X purinoceptor 7 (Mus musculus, UniProt Q9Z1M0).
T3 sequence (Q9Z1M0 whole entry): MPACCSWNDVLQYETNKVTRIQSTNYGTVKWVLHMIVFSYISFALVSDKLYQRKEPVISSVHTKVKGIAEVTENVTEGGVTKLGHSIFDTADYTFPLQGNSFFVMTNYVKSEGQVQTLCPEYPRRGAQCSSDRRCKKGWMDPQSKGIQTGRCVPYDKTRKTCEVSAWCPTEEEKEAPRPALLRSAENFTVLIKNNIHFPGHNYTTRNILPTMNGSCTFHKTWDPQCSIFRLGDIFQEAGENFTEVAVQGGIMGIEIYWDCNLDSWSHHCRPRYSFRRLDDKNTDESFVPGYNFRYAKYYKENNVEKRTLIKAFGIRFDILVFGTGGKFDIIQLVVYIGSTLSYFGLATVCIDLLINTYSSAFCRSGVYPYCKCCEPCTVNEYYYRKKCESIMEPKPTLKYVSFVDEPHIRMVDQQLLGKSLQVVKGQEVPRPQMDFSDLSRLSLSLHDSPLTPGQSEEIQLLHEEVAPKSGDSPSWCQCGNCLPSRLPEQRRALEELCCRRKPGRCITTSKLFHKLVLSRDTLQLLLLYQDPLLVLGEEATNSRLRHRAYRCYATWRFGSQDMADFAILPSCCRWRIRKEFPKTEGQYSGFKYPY
The data set is described as follows: Antagonist activity at P2X7 receptor in LPS-primed mouse J774.A1 cells assessed as inhibition of ATP-induced IL-1beta release after 30 mins by ELISA. Format: cell-based. In a few lines:
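J774.A1 mouse cells stimulated with 5 mM ATP; IL-1β release measured, with IC50 taken from concentration-response data.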
For orientation: ELISA stands for enzyme-linked immunosorbent assay.

Data set [4] deals with T4, P2X purinoceptor 7 (Homo sapiens, UniProt Q99572).
T4 sequence (Q99572 whole entry): T2 sequence (whole entry)
Description: Antagonist activity at human P2X7 receptor.

Data set [5] has as its target T4, P2X purinoceptor 7. The data set is described as follows: Antagonist activity at recombinant human P2X7 receptor expressed in HEK293 cells assessed as inhibition of BzATP-induced intracellular ethidium bromide uptake after 2 hrs by fluorescence assay. The data set is classed as cell-based. In short, it runs like this:
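Human HEK293 cells stably expressing recombinant human P2X7; ethidium accumulation stimulated by BzATP was measured.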

For data set [6], the target named is T4, P2X purinoceptor 7. The data set is described as follows: Antagonist activity at P2X7 receptor in LPS/IFN-gamma-differentiated human THP1 cells assessed as inhibition of BzATP-induced IL-1beta release preincubated for 30 mins followed by BzATP induction measured after 30 mins by ELISA. The data set is classed as cell-based, THP-1. In a few lines: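 Human THP-1 monocytes, LPS-primed, stimulated with BzATP; IL-1β release measured by ELISA. Active compounds were screened at 1 µM, and full concentration-response curves were run to obtain IC50.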

The nature of data set [7]: AUClast in rat at 10 mg/kg, ip. Format: ADME, organism-based. Conditions: plasma. Further details: time 0 - last, dose 10 mg/kg, route intraperitoneal. In a few lines:
(§1)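 Rats were dosed with the test agent intraperitoneally or by intravenous injection. Drug levels were followed in plasma over time after dosing. Intravenous and intraperitoneal exposures were compared to give absolute bioavailability.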

Data set [8] can be described thus: Cmax in rat at 10 mg/kg, ip. The data set is classed as ADME, organism-based. Further details: dose 10 mg/kg, route intraperitoneal. The note with it: in vivo. In short, it runs like this:
(§2)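 Rats dosed 10 mg/kg intraperitoneally; plasma concentrations were measured, and absolute bioavailability was calculated relative to intravenous dosing.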

Data set [9] is described as follows: Half life in rat at 10 mg/kg, ip. Format: ADME, organism-based. Further details: dose 10 mg/kg, route intraperitoneal. The note with it: in vivo.
A short description of data set [10]: Bioavailability in rat at 10 mg/kg, ip. The data set is classed as ADME, organism-based. The note with it: in vivo. In short, it runs like this:
as §2

The nature of data set [11]: AUClast in rat at 20 mg/kg, iv. The data set is classed as ADME, organism-based. Conditions: plasma. Also noted: time 0 - last, dose 20 mg/kg, route intravenous. In a few lines: as §1
Data set [12] in a line: Terminal half life in rat at 20 mg/kg, iv. The data set is classed as ADME, organism-based. Also noted: dose 20 mg/kg, route intravenous. Conditions: in vivo, read-out: beta t1/2. In short, it runs like this: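 Rats dosed intravenously; mean terminal half-life was derived from the plasma concentration decline.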
The target of data set [13] is T2, P2X purinoceptor 7 (Homo sapiens). Description: Antagonist activity at P2X7 receptor in LPS/IFN-gamma-differentiated human THP1 cells assessed as inhibition of BzATP-induced IL-1beta release at 1 uM preincubated for 30 mins followed by BzATP induction measured after 30 mins by ELISA relative to control. Format: cell-based. The note with it: THP-1. In a few lines:
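LPS-primed THP-1 human monocytes were stimulated with BzATP, and IL-1β release was measured by ELISA. Test compound was given at a single concentration of 1 µM, and results are expressed as percent inhibition of BzATP-induced IL-1β release.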

Molecules are shown by their SMILES. pIC50: −log10 of the molar value. Active and inactive are the calls of the source. The calls are words filed in the database; no cut-off is given here.

Turning to `CC(C)C[C@H](CN)CC(=O)O`, the inhibition in [1] was 31%.
With `O=C1NC(=O)N(C2CCN(C(=O)c3ccc(Cl)c(C(F)(F)F)c3)CC2)C1c1ccc(OS(=O)(=O)c2cccc3cnccc23)cc1` (racemic), the inhibition in data set [2] turned out to be 30%.
Still for that read-out and setting: with `O=C1NC(=O)N(C2CCN(C(=O)CC34CC5CC(CC(C5)C3)C4)CC2)C1c1ccc(OS(=O)(=O)c2cccc3cnccc23)cc1` (racemic) the figure was 46%.
For `O=C(NCC12CC3CC(CC(C3)C1)C2)c1cc(CCCNCCCO)ccc1Cl`, the pIC50 in data set [3] is less than 4.22.
Consider `O=C(N[C@@H](Cc1ccc(OS(=O)(=O)c2ccc([N+](=O)[O-])cc2)cc1)C(=O)N1CCN(C(=O)c2ccccc2)CC1)OCc1ccccc1`, for which the pIC50 in [4] was 7.47.
The same measure, in the same setting: in the case of `O=C([C@@H]1Cc2ccc(OS(=O)(=O)c3cccc4cnccc34)cc2CN1S(=O)(=O)c1cccc2cnccc12)N1CCN(c2ccccc2)CC1` it was more than 6.00.
`O=C1NC(=O)N(C2CCN(C(=O)c3ccc(Cl)c(C(F)(F)F)c3)CC2)C1Cc1ccc(OS(=O)(=O)c2cccc3cnccc23)cc1` (racemic): the pIC50 in data set [5] was 7.15; in data set [6], 7.30; in data set [3], 4.93. Further, the AUC(0-t) is 1520 ng·h/mL in data set [7] and 3530 ng·h/mL in data set [11]. In [8], the Cmax was 400 ng/mL. Further, the half-life was found to be 2.15 h in data set [9] and 1.29 h in [12]. The molecule further had a bioavailability in [10] of 86%.
Regarding `O=C1NC(=O)N(C2CCN(C(=O)CC34CC5CC(CC(C5)C3)C4)CC2)C1Cc1ccc(OS(=O)(=O)c2cccc3cnccc23)cc1` (racemic), the pIC50 in data set [5] was 7.08; in data set [6] it was 7.82. The inhibition in data set [13] is more than 95%.
As for `O=C1NC(=O)N(C2CCNCC2)C1Cc1ccc(OS(=O)(=O)c2cccc3cnccc23)cc1` (racemic), the inhibition entry in [2] was “inactive”.
For `O=C1NC(=O)[C@H](Cc2ccc(OS(=O)(=O)c3cccc4cnccc34)cc2)N1`, the inhibition entry in data set [2] is “inactive”.
On the same count and under the same terms, in the case of `O=C1NC(=O)N(C2CCN(C(=O)C34CC5CC(CC(C5)C3)C4)CC2)C1c1ccc(OS(=O)(=O)c2cccc3cnccc23)cc1` (racemic) it was 48%.
Regarding `O=C1NC(=O)N(C2CCN(C(=O)CC3CC4CCC3C4)CC2)C1Cc1ccc(OS(=O)(=O)c2cccc3cnccc23)cc1` (racemic), the results for the pIC50 in [5] and in data set [6] were 6.96 and 7.54, respectively. Also, the inhibition in data set [13] was more than 95%.
`O=C1NC(=O)N(CC2CCNCC2)C1Cc1ccc(OS(=O)(=O)c2cccc3cnccc23)cc1` (racemic): the inhibition result in [2] is “inactive”.
As to `CC(C)(C)OC(=O)N1CCN(C(=O)[C@H](Cc2ccc(OS(=O)(=O)c3cccc4cnccc34)cc2)NS(=O)(=O)c2cccc3cnccc23)CC1`, the pIC50 in [4] is 7.39.

The inhibition is how much of the control response was suppressed. The pIC50 is the IC50 on a negative log10 scale, so that one unit is a factor of ten. By AUC(0-t) is commonly meant the area under the concentration-time curve up to a stated or last time point. High values mean high exposure, low ones low exposure. What is called Cmax is the highest concentration seen after dosing. What is called bioavailability is dose-corrected exposure relative to a reference, in per cent. Higher therefore signals good availability.

The values above are taken from ChEMBL document CHEMBL3414458, “Discovery of novel 2,5-dioxoimidazolidine-based P2X(7) receptor antagonists as constrained analogues of KN62” (J Med Chem, 2015).
